A short description of data set [1]: Drug metabolism in human stomach microsomes assessed as glucuronidation activity at 0.1 mM for 60 mins in presence of 3 mM UDP-GlcUA. The data set is classed as ADME. To be noted: 1 h, 100 µM. The method, boiled down:
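Microsomes from single donors (20 μg protein) incubated with 0.1 mM substrate and 3 mM UDP-GlcUA for 60 min at 37°C in Tris-HCl pH 7.4 buffer with 5 mM MgCl2, 5 mM saccharolactone and 2% DMSO. Glucuronide measured by HPLC; donor data summarized as box-and-whisker plots.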

The target of data set [2] is T1, UDP-glucuronosyltransferase 1A10 (Homo sapiens, UniProt Q9HAW8).
T1 sequence (Q9HAW8 whole entry): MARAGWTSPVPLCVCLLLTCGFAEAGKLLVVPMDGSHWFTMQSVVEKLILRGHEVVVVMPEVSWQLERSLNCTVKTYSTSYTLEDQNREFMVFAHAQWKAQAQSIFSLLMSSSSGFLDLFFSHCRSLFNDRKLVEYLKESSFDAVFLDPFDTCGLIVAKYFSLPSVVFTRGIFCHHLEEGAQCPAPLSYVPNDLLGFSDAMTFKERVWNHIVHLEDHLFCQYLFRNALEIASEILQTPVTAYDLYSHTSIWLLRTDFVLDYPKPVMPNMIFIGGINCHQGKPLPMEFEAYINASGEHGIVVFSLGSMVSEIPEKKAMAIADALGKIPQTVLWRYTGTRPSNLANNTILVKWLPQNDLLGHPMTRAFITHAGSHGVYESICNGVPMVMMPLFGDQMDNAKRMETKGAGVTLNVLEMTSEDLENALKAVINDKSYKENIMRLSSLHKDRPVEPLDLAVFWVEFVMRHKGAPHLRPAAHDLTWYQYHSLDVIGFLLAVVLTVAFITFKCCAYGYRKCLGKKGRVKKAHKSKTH
In words: Activity of human recombinant UGT1A10 expressed in baculovirus-infected Sf9 cells assessed as glucuronidation activity per mg of protein at 100 to 200 uM after 60 mins in presence of 3 mM UDP-GlcUA. The data set is classed as ADME. The conditions noted are these: sf9, 1 h. The method, boiled down:
(§1)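 Screening: 5 μg recombinant UGT protein (His-tag levels normalized) in Tris-HCl pH 7.4, 5 mM MgCl2, 5 mM saccharolactone, 2% DMSO to permeabilize membranes. Substrate at 100 or 200 μM, added in water. Started with 3 mM UDP-GlcUA, 60 min at 37°C, stopped with ethanol, then centrifuged. Glucuronide quantified by reversed-phase C18 HPLC against the substrate response; triplicates.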

Data set [3] is described as follows: Drug metabolism in human intestinal microsomes assessed as ratio of Vmax to Km for glucuronidation per mg of protein after 60 mins by Michaelis-Menten equation in presence of 3 mM UDP-GlcUA. The data set is classed as ADME, Intestine, Microsome. The conditions noted are these: 1 h. The method, boiled down: (§2)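 Recombinant UGT membrane protein (5 μg; His-tagged UGT1A levels normalized by anti-His Western blot) or single-donor microsomes (20 μg) incubated with substrate 5–1000 μM and 3 mM UDP-GlcUA in […] pH 7.4, 5 mM MgCl2, 5 mM saccharolactone, 2% DMSO, 60 min, 37°C. Ethanol stop, centrifuged, HPLC-UV. Initial velocities fitted to Michaelis-Menten, Hill or substrate-inhibition models; three determinations.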

The test system of data set [4] is Liver microsome. In words: Drug metabolism in human liver microsomes assessed as ratio of Vmax to Km for glucuronidation per mg of protein after 60 mins by Michaelis-Menten equation in presence of 3 mM UDP-GlcUA. The data set is classed as ADME. The conditions noted are these: 1 h. The method, boiled down:
as §2
In general terms: Liver microsomes are a subcellular fraction often used to study metabolism.

Data set [5] has as its target T2, UDP-glucuronosyltransferase 1A1 (Homo sapiens, UniProt P22309).
T2 sequence (P22309 whole entry): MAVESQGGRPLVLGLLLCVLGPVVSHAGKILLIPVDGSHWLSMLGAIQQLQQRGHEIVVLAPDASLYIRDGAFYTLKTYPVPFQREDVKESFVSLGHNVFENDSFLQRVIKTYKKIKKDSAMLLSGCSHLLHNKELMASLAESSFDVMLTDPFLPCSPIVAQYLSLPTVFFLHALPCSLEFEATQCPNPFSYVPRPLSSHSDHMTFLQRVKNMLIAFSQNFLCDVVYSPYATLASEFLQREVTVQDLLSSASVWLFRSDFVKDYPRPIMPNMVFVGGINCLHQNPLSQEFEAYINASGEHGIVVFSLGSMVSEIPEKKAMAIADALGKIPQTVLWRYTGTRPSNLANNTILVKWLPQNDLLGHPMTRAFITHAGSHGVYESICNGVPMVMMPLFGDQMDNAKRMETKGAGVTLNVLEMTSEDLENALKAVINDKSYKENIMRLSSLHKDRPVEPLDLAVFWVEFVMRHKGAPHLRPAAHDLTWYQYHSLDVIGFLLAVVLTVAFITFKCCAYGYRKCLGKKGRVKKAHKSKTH
In words: Activity of human recombinant UGT1A1 expressed in baculovirus-infected Sf9 cells assessed as glucuronidation activity per mg of protein at 100 to 200 uM after 60 mins in presence of 3 mM UDP-GlcUA. The data set is classed as ADME. The conditions noted are these: sf9, 1 h. The method, boiled down: as §1

In data set [6] the test system is Liver microsome. In words: Drug metabolism in human liver microsomes assessed as glucuronidation activity at 0.2 mM for 60 mins by ESI-MS analysis in presence of 3 mM UDP-GlcUA. It is filed as ADME. The conditions noted are these: 1 h, 200 µM. The method, boiled down:
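Single-donor liver or intestinal microsomes (20 μg total protein) incubated with 0.2 mM substrate and 3 mM UDP-GlcUA for 60 min at 37°C in Tris-HCl pH 7.4, MgCl2, saccharolactone, 2% DMSO. Ethanol stop, centrifuged, HPLC analysis; triplicates.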

Data set [7] in a line: Drug metabolism in human liver microsomes assessed as glucuronidation after 60 mins by Michaelis-Menten equation in presence of 3 mM UDP-GlcUA. The data set is classed as ADME. The method, boiled down:
as §2

Data set [8] deals with T3, UDP-glucuronosyltransferase 1A7 (Homo sapiens, UniProt Q9HAW7).
T3 sequence (Q9HAW7 whole entry): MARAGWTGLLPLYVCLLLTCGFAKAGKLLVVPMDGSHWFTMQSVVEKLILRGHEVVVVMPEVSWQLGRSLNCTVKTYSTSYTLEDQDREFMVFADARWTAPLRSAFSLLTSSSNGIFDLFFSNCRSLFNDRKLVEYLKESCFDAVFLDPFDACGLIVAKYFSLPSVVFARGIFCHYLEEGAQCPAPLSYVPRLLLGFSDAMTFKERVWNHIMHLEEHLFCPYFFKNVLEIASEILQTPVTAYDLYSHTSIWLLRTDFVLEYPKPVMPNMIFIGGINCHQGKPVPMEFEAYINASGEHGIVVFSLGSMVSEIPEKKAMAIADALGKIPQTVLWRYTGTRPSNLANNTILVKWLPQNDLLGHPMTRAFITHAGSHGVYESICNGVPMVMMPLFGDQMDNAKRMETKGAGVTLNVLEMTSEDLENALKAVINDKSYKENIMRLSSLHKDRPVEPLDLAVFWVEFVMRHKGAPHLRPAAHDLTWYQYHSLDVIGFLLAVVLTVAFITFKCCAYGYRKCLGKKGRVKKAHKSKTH
In words: Activity of human recombinant UGT1A7 expressed in baculovirus-infected Sf9 cells assessed as glucuronidation activity per mg of protein at 100 to 200 uM after 60 mins in presence of 3 mM UDP-GlcUA. It is filed as ADME. The conditions noted are these: sf9, 1 h. In outline:
as §1

Experimental findings from ChEMBL document CHEMBL3526062, “Role of human UDP-glucuronosyltransferases in the biotransformation of the triazoloacridinone and imidazoacridinone antitumor agents C-1305 and C-1311: highly selective substrates for UGT1A10” (Drug Metab Dispos, 2012) are described below.

On to `CN(C)CCCNc1ccc2nnn3c4ccc(O)cc4c(=O)c1c23`, for which the Drug metabolism result in data set [1] is “metabolite_detected”; in data set [2], greater than 0.5 nmol/min/mg; in data set [5], less than 0.1 nmol/min/mg; in data set [6] it was “metabolite_detected”; in data set [8], 0.2 nmol/min/mg. For the same compound, the Vmax/Km in data set [3] and in data set [4] was 5.4 µL/min each time. Further, the Michaelis-Menten constant (Km) (as a rule, the concentration of substrate that gives half-maximal velocity) at 1 h in data set [7] amounted to 71.3 µM.
Turning to `CCN(CC)CCNc1ccc2ncn3c4ccc(O)cc4c(=O)c1c23` [C-1311], the Drug metabolism entry in data set [1] is “metabolite_detected”; in data set [2], greater than 0.5 nmol/min/mg; in data set [5] it was less than 0.1 nmol/min/mg; in data set [6] it was “metabolite_detected”; in data set [8], 0.2 nmol/min/mg. For the same compound, the Vmax/Km came to 5.2 µL/min in data set [3] and 4 µL/min in data set [4]. Moreover, the Km at 1 h in data set [7] amounted to 39.3 µM.
